Reference: ChEMBL document CHEMBL3120071, “Biologically active eremophilane-type sesquiterpenes from Camarops sp., an endophytic fungus isolated from Alibertia macrophylla” (J Nat Prod, 2014)

Assays:
[1] = (§1) Antioxidant activity in human neutrophils assessed as inhibition of oxidative burst-induced ROS production by chemiluminescence assay; format: functional, cell-based; conditions: Neutrophil
Outline: (§2)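 Human neutrophils were isolated and the respiratory burst was stimulated. Total ROS were measured by luminol-enhanced chemiluminescence (LumCL). DMSO replaced compound in the blanks, taken as 100%. Quercetin and apocynin served as positive controls, and IC50 was taken from concentration–response data.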

Myeloperoxidase = target: T1, Myeloperoxidase (Homo sapiens, UniProt P05164); test: Inhibition of myeloperoxidase (unknown origin) using HOCl/taurine as substrate assessed as inhibition of taurine chloramine production by spectrophotometry; format: single protein
T1 sequence (P05164 whole entry): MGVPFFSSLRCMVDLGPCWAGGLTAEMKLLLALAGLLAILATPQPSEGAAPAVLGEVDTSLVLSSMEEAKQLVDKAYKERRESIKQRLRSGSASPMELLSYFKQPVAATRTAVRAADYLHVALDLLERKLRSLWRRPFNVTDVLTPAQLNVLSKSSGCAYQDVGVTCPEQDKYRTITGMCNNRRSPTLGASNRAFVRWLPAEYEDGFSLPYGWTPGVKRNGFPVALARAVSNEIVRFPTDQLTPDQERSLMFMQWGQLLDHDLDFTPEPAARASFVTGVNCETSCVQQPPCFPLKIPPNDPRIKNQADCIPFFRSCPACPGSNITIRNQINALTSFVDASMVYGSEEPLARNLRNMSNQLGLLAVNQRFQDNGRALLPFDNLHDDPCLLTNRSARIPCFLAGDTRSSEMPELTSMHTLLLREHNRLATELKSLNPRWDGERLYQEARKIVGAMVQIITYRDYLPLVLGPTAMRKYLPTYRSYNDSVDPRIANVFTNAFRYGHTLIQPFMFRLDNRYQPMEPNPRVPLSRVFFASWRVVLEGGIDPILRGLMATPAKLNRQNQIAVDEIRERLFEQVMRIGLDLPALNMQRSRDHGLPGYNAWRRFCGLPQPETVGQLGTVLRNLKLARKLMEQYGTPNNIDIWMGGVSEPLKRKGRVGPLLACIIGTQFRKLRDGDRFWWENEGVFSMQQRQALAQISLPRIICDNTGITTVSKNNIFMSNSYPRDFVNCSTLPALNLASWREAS
Outline: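 MPO, quantified by absorbance at 430 nm (ε = 89 000 mol−1 cm−1 per heme), chlorinating activity was measured. The HOCl produced reacts with taurine to give taurine chloramine, which oxidizes TMB to a blue product read at 655 nm. 5-Fluorotryptamine was the positive control.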

[2] = Antioxidant activity […] assessed as […] HOCl scavenging activity by spectrophotometry; format: functional
Outline: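 Cell-free HOCl scavenging. HOCl was made by diluting commercial bleach and quantified at 292 nm (ε = 350 mol−1 cm−1). It reacts with taurine to give taurine chloramine, which oxidizes TMB. Absorbance was read at 655 nm, with quercetin as the positive control.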

[3] = Antioxidant activity […] assessed as xanthine/xanthine oxidase-induced ROS scavenging activity by WST-1 assay; format: functional
Outline: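 Superoxide was generated by xanthine/xanthine oxidase and detected as reduction of the tetrazolium salt WST-1 to a soluble formazan (modified Tan and Berridge method). Quercetin was the positive control.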

[4] = Cytotoxicity against human neutrophils assessed as cell viability at 10 uM by trypan blue exclusion assay; format: functional; conditions: Neutrophil, read-out: Activity
Outline: (§3)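 Human neutrophil viability was assessed by trypan blue exclusion after compound exposure at up to 100 μM for up to 60 min, including 10 μM, the concentration used in the respiratory burst studies.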

[5] = Cytotoxicity against human neutrophils at < 100 uM after 60 mins by trypan blue exclusion assay; format: cell-based; conditions: neutrophil, 1 h; outline: as §3
Neutrophil = test: as §1; format: functional, cell-based; outline: as §2

Row | IC50 [1] | IC50 (Myeloperoxidase) | IC50 [2] | Structure (SMILES) | IC50 [3] | viability at 10 µM [4] | Activity [5] | Activity (Neutrophil)
1 | 6.13 µM | > 100 µM | > 100 µM | C=C(CO)[C@@]12O[C@@H]1[C@@]1(C)C(=CC2=O)[C@H](OC(=O)C(C)CC(C)CC(C)CC)CC[C@@H]1C (stereo not given in full) [XYLARENONE C] | > 100 µM | > 98% | Non-toxic | Dose-dependent effect
2 | 3.9 µM |  |  | COc1cc(C(C)=O)ccc1O [APOCYNIN] |  |  |  | 
3 | 5.9 µM | > 100 µM | > 100 µM | CCC(C)CC(C)CC(O)(CO)C(=O)O[C@@H]1CC[C@H](C)[C@@]2(C)C=C([C@H](C)CO)C(=O)C=C12 (stereo not given in full) | > 100 µM | > 98% | Non-toxic | Dose-dependent effect
4 | 4.17 µM | > 100 µM | > 100 µM | CCC(C)CC(C)CC(O)(CO)C(=O)O[C@@H]1CC[C@H](C)[C@@]2(C)C=C([C@@H](C)CO)C(=O)C=C12 (stereo not given in full) | > 100 µM | > 98% | Non-toxic | Dose-dependent effect

Row | Structure (SMILES) | IC50 [1] | IC50 (Myeloperoxidase) | IC50 [2] | IC50 [3] | viability at 10 µM [4] | Activity [5] | Activity (Neutrophil)
5 | O=c1c(O)c(-c2ccc(O)c(O)c2)oc2cc(O)cc(O)c12 [QUERCETIN] | 4.86 µM |  |  |  |  |  | 
6 | C=C(CO)[C@@]12O[C@@H]1[C@@]1(C)C(=CC2=O)[C@H](OC(=O)C(O)(CO)CC(C)CC(C)CC)CC[C@@H]1C (stereo not given in full) [XYLARENONE D] | 5.73 µM | > 100 µM | > 100 µM | > 100 µM | > 98% | Non-toxic | Dose-dependent effect
